Source: PubChem (several laboratories)
Only some compounds are listed: those with a hit (about 2.3% of all), similar ones and a draw of the others.
Tb hexokinase – Trypanosoma brucei hexokinase 1 inhibitors, primary screen, biochemical, G6PDH-coupled NADH absorbance, MLSCN library. recombinant TbHK1, G6PDH-coupled NADH A340. inhibition, % at 10 µM. actives 0.11% (n = 220,000). AID 1430, 2008;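 active = inhibition of 50% or more in the single-dose primary screen; inactive = inhibition below 50%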
NPY-Y2 antag – NPY-Y2 receptor antagonists, primary screen, cell-based. NPY-Y2 expressing cells, antagonist mode. Neuropeptide Y receptor type 2 (Homo sapiens), P49146. inhibition, % at 2.7 µM. actives 0.99% (n = 140,000); in the data active = inhibition above about 17%
NPY-Y2 PAM-ag – NPY-Y2 potentiators or agonists, primary screen, cell-based; Neuropeptide Y receptor type 2 (Homo sapiens), P49146; AID 1359, 2008; cells expressing NPY-Y2, potentiator/agonist read-out; actives 0.45% (n = 220,000); activation, % at 3.6 µM; in the data active = activation above about 27%;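 note: cells stimulated with NPY near EC25 plus isoproterenol at EC100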
NPY Y1 blocker – NPY-Y1 receptor antagonists, primary screen, cell-based | actives 1% (n = 200,000) | HEK293-CNG Y1 cells, membrane potential fluorescence; NPY at EC95, then isoproterenol | inhibition, % at 3.6 µM | Neuropeptide Y receptor type 1 (Homo sapiens), P25929 | AID 1040, 2008;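 active = inhibition above the campaign mean inhibition of all tested compounds plus 3 SD, cut at about 20% in these data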
Target sequence (P25929 whole entry, looked up): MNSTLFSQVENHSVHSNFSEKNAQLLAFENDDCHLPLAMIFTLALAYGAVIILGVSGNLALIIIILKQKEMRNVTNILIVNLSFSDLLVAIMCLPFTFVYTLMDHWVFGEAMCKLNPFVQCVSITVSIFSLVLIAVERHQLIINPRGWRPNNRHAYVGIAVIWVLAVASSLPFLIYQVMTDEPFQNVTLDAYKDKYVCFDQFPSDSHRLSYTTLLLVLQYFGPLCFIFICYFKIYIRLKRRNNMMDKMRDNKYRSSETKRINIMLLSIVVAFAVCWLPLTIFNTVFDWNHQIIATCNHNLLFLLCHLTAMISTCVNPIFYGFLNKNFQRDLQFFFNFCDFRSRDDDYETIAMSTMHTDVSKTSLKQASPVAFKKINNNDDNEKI
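Material: HEK293 cells with Y1 receptor plus CNG channel; times: compound incubation 1 h at room temperature, readout 45 min post-stimulation; signal: fluorescence, membrane potential probe; read-out basis: fluorescence ratio normalized to % inhibition between controls; benchmarks: full-block control isoproterenol-only wells, zero-block control NPY plus isoproterenol wells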
NPY-Y1 PAM-ag – NPY-Y1 receptor potentiators or agonists, primary screen, cell-based | activation, % at 3.6 µM | actives 0.37% (n = 220,000) | Neuropeptide Y receptor type 1 (Homo sapiens), P25929 | NPY-Y1 expressing cells, potentiator/agonist activation; in the data active = activation above about 33%, passing the limit was not always enough;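 note: cells stimulated with NPY at EC10 then isoproterenol at EC100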
m-calpain inh – inhibitors of pig calpain II, primary screen, biochemical, fluorogenic peptide substrate, 1536-well | purified calpain II, 30 min | actives 0.37% (n = 220,000) | AID 1236, 2008 | inhibition, % at 16 µM;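 active = inhibition above about 50%, limit read from the data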
A number is an active result.

Nc1c(-c2ccc(Cl)cc2)cnn1-c1cccc(C(F)(F)F)c1 was read as Tb hexokinase inactive, NPY-Y2 antag inactive, NPY-Y2 PAM-ag inactive, NPY Y1 blocker inactive, NPY-Y1 PAM-ag inactive and m-calpain inh inactive.
`COc1nc(N)c(S(=O)(=O)c2ccccc2)cc1C#N` gave Tb hexokinase inactive, NPY-Y2 antag inactive, NPY-Y2 PAM-ag inactive, NPY Y1 blocker inactive, NPY-Y1 PAM-ag inactive and m-calpain inh inactive.
Screening c1ccc(N2CCN(c3ncnc4c3oc3ccccc34)CC2)cc1 returned Tb hexokinase inactive, NPY-Y2 antag 22, NPY-Y2 PAM-ag inactive, NPY Y1 blocker 23, NPY-Y1 PAM-ag inactive and m-calpain inh inactive.
`FC(F)(F)c1nnc2ccc(NCc3ccccc3)nn12` gave Tb hexokinase inactive, NPY-Y2 PAM-ag inactive, NPY Y1 blocker inactive, NPY-Y1 PAM-ag inactive and m-calpain inh 92.
Screening Cc1ccc(-c2csc(NC(=S)NC(=O)c3ccco3)n2)cc1 returned Tb hexokinase inactive, NPY-Y2 antag inactive, NPY-Y2 PAM-ag inactive, NPY Y1 blocker inactive, NPY-Y1 PAM-ag inactive and m-calpain inh 57.4.
Screening c1cc2c3c(cccc3c1)NC1(CCCCCC1)N2 returned Tb hexokinase inactive, NPY-Y2 antag inactive, NPY-Y2 PAM-ag inactive, NPY Y1 blocker inactive, NPY-Y1 PAM-ag inactive and m-calpain inh inactive.
`O=C(NCCC1CC1(Cl)Cl)Nc1ccccc1` (configuration not stated) gave Tb hexokinase inactive, NPY-Y2 PAM-ag inactive, NPY-Y1 PAM-ag inactive and m-calpain inh inactive.
For CCCCCCCc1c(O)nc(SCC(=O)O)[nH]c1=O the results were Tb hexokinase inactive, NPY-Y2 PAM-ag inactive, NPY-Y1 PAM-ag inactive and m-calpain inh inactive.
Screening CC(C)c1ccc(C(=O)NC(=S)NCc2cccnc2)cc1 returned Tb hexokinase inactive, NPY-Y2 antag inactive, NPY-Y2 PAM-ag inactive, NPY Y1 blocker inactive, NPY-Y1 PAM-ag inactive and m-calpain inh 53.
For Cc1nc(SC(C(=O)c2ccccc2)c2ccccc2)nc2ccccc12 (configuration not stated) the results were Tb hexokinase inactive, NPY-Y2 antag inactive, NPY-Y2 PAM-ag inactive, NPY Y1 blocker inactive, NPY-Y1 PAM-ag inactive and m-calpain inh inactive.
For Cc1cc(C)n2nc(SCc3nnc(SCc4ccccc4Cl)s3)nc2n1 the results were Tb hexokinase inactive, NPY-Y2 antag inactive, NPY-Y2 PAM-ag inactive, NPY Y1 blocker inactive, NPY-Y1 PAM-ag inactive and m-calpain inh 50.
For CCOc1ccc(Nc2nnc(SCc3nc4ccccc4c(=O)[nH]3)s2)cc1 the results were Tb hexokinase inactive, NPY-Y2 PAM-ag inactive, NPY-Y1 PAM-ag inactive and m-calpain inh 52.
`O=C(COc1ccc(Cl)cc1[N+](=O)[O-])N1CCCCCC1` gave Tb hexokinase inactive, NPY-Y2 PAM-ag inactive, NPY Y1 blocker inactive, NPY-Y1 PAM-ag inactive and m-calpain inh inactive.
Screening O=C(NCCN1CCOCC1)c1cnn2c(-c3ccccc3)cc(-c3ccccc3)nc12 returned Tb hexokinase inactive, NPY-Y2 antag 20, NPY-Y2 PAM-ag inactive, NPY Y1 blocker 36, NPY-Y1 PAM-ag inactive and m-calpain inh inactive.
Screening CSc1ccccc1NC(=O)NCCCl returned Tb hexokinase inactive, NPY-Y2 PAM-ag inactive, NPY Y1 blocker inactive, NPY-Y1 PAM-ag inactive and m-calpain inh inactive.
`CCc1ccc(NC(=O)COC(=O)CN2C(=O)COc3ccccc32)cc1` gave Tb hexokinase inactive, NPY-Y2 antag inactive, NPY-Y2 PAM-ag inactive, NPY Y1 blocker inactive, NPY-Y1 PAM-ag inactive and m-calpain inh inactive.
c1ccc(C[n+]2cccc3c4ccccc4ccc32)cc1 was read as Tb hexokinase inactive, NPY-Y2 antag inactive, NPY-Y2 PAM-ag 36, NPY Y1 blocker inactive, NPY-Y1 PAM-ag inactive and m-calpain inh inactive.
Cc1nc(-c2ccc(S(=O)(=O)Nc3ccc(Br)cc3Cl)s2)cs1 was read as Tb hexokinase inactive, NPY-Y2 PAM-ag inactive, NPY-Y1 PAM-ag inactive and m-calpain inh 63.
`COc1ccccc1NC(=O)COc1ccc(Br)cc1CNC1CCCC1` gave Tb hexokinase inactive, NPY-Y2 PAM-ag inactive, NPY Y1 blocker 21.1, NPY-Y1 PAM-ag inactive and m-calpain inh inactive.
Screening Cc1ccc(C)c(OCCCC(=O)Nc2nccs2)c1 returned Tb hexokinase inactive, NPY-Y2 antag inactive, NPY-Y2 PAM-ag inactive, NPY Y1 blocker inactive, NPY-Y1 PAM-ag inactive and m-calpain inh 69.1.
`CC(/C=C1\SC(=S)N(c2ccc(C(=O)O)cc2)C1=O)=C\c1ccccc1` gave Tb hexokinase inactive, NPY-Y2 PAM-ag inactive, NPY-Y1 PAM-ag inactive and m-calpain inh 73.
COc1ccccc1NC(=O)CSc1nc2ccccc2cc1Cc1ccccc1 was read as Tb hexokinase inactive, NPY-Y2 antag 21, NPY-Y2 PAM-ag inactive, NPY Y1 blocker 26, NPY-Y1 PAM-ag inactive and m-calpain inh inactive.
Screening COc1ccc(OC)c(NC(=O)COC(=O)CSc2ccc(Cl)cc2)c1 returned Tb hexokinase inactive, NPY-Y2 antag inactive, NPY-Y2 PAM-ag inactive, NPY Y1 blocker inactive, NPY-Y1 PAM-ag inactive and m-calpain inh 90.
Screening O=C(Nc1ccc(Cl)cc1)NC1CCCCC1Cc1ccco1 (configuration not stated) returned Tb hexokinase inactive, NPY-Y2 antag inactive, NPY-Y2 PAM-ag inactive, NPY Y1 blocker inactive, NPY-Y1 PAM-ag inactive and m-calpain inh 52.9.
`O=C(CCCN1C(=O)c2ccccc2C1=O)N1CCCCC1` gave Tb hexokinase inactive, NPY-Y2 antag inactive, NPY-Y2 PAM-ag inactive, NPY Y1 blocker inactive, NPY-Y1 PAM-ag inactive and m-calpain inh inactive.
`CC1CCCC(NC(=O)CCC(=O)c2ccc(F)cc2)C1C` (configuration not stated) gave Tb hexokinase inactive, NPY-Y2 PAM-ag inactive, NPY-Y1 PAM-ag inactive and m-calpain inh inactive.
For Cc1ccc(SCc2[nH]nc3c2C(c2ccc(C)o2)C(C#N)=C(N)O3)cc1 (configuration not stated) the results were Tb hexokinase inactive, NPY-Y2 antag 79, NPY-Y2 PAM-ag inactive, NPY Y1 blocker 120, NPY-Y1 PAM-ag inactive and m-calpain inh inactive.
